The test system of data set [1] is RAW264.7. Nature of the data set: Inhibition of LPS-induced NO production in mouse RAW264.7 cells measured after 24 hrs. In kind it is functional, cell-based. Put shortly: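 RAW264.7 cells, harvested from 100 mm dishes, were seeded at 2 × 10^5 cells/well. They were pretreated with a range of sample concentrations for 30 min, then incubated 24 h with or without LPS at 1 µg/mL. Nitrite in the culture supernatant was measured by the Griess reaction, and IC50 was reported.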

Data set [2] deals with RAW264.7. Nature of the data set: Cytotoxicity against mouse RAW264.7 cells at concentration required inhibit NO synthesis by MTT assay. It counts as cell-based.

As usually defined, the IC50 is the concentration at which inhibition is half-maximal. A high value points to a need for much substance. In data set [1] (Mus musculus, RAW264.7, 24 h), `C[C@@H]1CC[C@@H]2[C@]3(O)[C@H]1CC[C@@]3(C)C[C@@]2(C)C(=O)O` [BRITANLIN C] showed an IC50 of 22.8 µM. Also, the Activity result in data set [2] is recorded as “Non-toxic”. `N=C(N)NN` [PIMAGEDINE]: the IC50 in data set [1] (Mus musculus, RAW264.7, 24 h) turned out to be 2.7 µM. Regarding `C=C1C(=O)O[C@H]2C[C@@H](C)[C@@H]3[C@@H](OC(C)=O)C[C@H](O)[C@@]3(C)[C@@H](OC(C)=O)[C@H]12`, the IC50 in data set [1] (Mus musculus, RAW264.7, 24 h) was 0.11 µM. Further, in data set [2], the Activity result was “Non-toxic”.

On to `C=C1C(=O)O[C@H]2C=C(CCC(C)=O)[C@H](C)C[C@H](OC(=O)CC)[C@H]12`, for which the IC50 in data set [1] (Mus musculus, RAW264.7, 24 h) was 13.3 µM. In addition, the Activity result in data set [2] is on record as “Non-toxic”.

`C=C1C[C@@H]2OC(=O)C(=C)[C@H]2C[C@@H]2[C@@H]1[C@@H](OC(C)=O)C[C@@]2(C)O` (stereo in doubt; 5): in data set [2], the Activity entry was “Non-toxic”. In the case of `C=C1C(=O)O[C@@H]2C[C@H](C)C(CCC(C)=O)=C[C@H](O)[C@H]12`, inhibition in data set [1] (Mus musculus, RAW264.7, 24 h) was half-maximal at 13.1 µM (IC50). Further, the Activity entry in data set [2] is on record as “Non-toxic”.

For the compound `C=C1C(=O)O[C@H]2C=C(C)[C@H]3[C@@H](OC(C)=O)C[C@@](C)(O)[C@@H]3C[C@H]12` (stereo in doubt; 9) [GAILLARDIN], half-maximal inhibition in data set [1] (raw264.7) (IC50) required 2.95 µM.

In the case of `C=C1C(=O)O[C@H]2C[C@@H](C)[C@@H]3[C@@H](OC(C)=O)C[C@H](O)[C@@]3(C)C[C@H]12`, the concentration for half-maximal inhibition (IC50) in data set [1] (Mus musculus, RAW264.7, 24 h) is 0.25 µM. The Activity result in data set [2] is recorded as “Non-toxic”. On the same counts, the results for `C=C1C(=O)O[C@@H]2C[C@H](C)C(CCC(C)=O)=CC[C@H]12` [TOMENTOSIN] are 9.15 µM and “Non-toxic”. For `C=C1C(=O)O[C@H]2C[C@@H](C)[C@H]3[C@@H](OC(C)=O)C[C@@](C)(O)[C@@]34O[C@H]4[C@H]12`, in that order: 26.2 µM and “Non-toxic”. For `C[C@@H]1CC[C@H](O)[C@]2(O)CC[C@H](c3cc3=O)C[C@@]12C` [INEARIIFOLIANONE], the IC50 in data set [1] (Mus musculus, RAW264.7, 24 h) stood at 12.9 µM. The Activity entry in data set [2] is “Non-toxic”. For `C=C1C(=O)O[C@H]2C[C@H](C)[C@@H]3CC(=O)C(C)=C3C[C@H]12` [XERANTOLIDE], in that order: 35.6 µM and “Non-toxic”. Turning to `C=C1C(=O)O[C@H]2C[C@@H](C)[C@@H]3CC[C@H](O)[C@@]3(C)C[C@H]12` [PSEUDOGUAIANOLIDE], in data set [1] (Mus musculus, RAW264.7, 24 h), 0.1 µM corresponded to half-maximal inhibition (IC50). In data set [2], the Activity entry was “Non-toxic”. Turning to `C=C1C(=O)O[C@H]2C=C(C)[C@@H]3CC[C@](C)(O)[C@@H]3C[C@H]12` [4-EPI-ISOINUVISCOLIDE], in data set [1] (Mus musculus, RAW264.7, 24 h), it took 28.7 µM to reach half-maximal inhibition (IC50). Also, the Activity entry in data set [2] is given as “Non-toxic”.

For the origin of these results see ChEMBL document CHEMBL1165997, “Sesquiterpenoids from Inula lineariifolia inhibit nitric oxide production” (J Nat Prod, 2010).
